This is a sample that favours compounds with a hit; in the whole collection about 0.26% have one here.
TNAP inh hiacc: human TNAP enzyme inhibitors, primary screen, biochemical, luminescent, high phosphate acceptor level, uHTS. purified TNAP, CDP-star luminescence, 1 M DEA. Alkaline phosphatase, tissue-nonspecific isozyme (Homo sapiens), P05186. hit rate 0.03% among 200,000. inhibition, % at 20 µM;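 active = over 50% inhibition of tissue-nonspecific alkaline phosphatase at 20 µM in the single-dose screen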
Target sequence (P05186 whole entry, looked up): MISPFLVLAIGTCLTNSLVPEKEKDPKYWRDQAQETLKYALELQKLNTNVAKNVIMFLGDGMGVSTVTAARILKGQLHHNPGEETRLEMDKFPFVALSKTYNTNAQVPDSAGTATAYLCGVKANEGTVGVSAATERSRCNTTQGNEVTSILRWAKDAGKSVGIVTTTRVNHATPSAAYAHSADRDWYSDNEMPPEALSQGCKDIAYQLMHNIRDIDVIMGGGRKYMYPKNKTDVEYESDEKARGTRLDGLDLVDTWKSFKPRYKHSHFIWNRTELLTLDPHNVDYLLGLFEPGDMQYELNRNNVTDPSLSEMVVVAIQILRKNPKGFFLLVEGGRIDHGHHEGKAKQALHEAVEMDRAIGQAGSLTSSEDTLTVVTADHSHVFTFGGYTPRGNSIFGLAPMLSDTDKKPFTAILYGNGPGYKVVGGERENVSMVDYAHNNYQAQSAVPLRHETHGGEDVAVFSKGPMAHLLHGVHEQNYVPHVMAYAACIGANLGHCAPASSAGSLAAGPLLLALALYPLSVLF
Biofilm kill mix: clotrimazole potentiators killing C. albicans biofilm, primary screen, 4-compound mixtures; C. albicans biofilm persisters + clotrimazole, fluorescence viability; primary screen in compound mixtures of four per well; hit rate 0.02% among 120,000; inhibition, % at 7.6 µM;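 active = inhibition above 30.3% in the primary screen of four-compound pools, then above 30% when the compound was retested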;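 note: compounds exposed to preformed 24 h biofilms for 48 h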
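Test system: C. albicans CAF4-2 wild-type biofilms; buffer or medium: RPMI/MOPS medium, pH 7.0; schedule: 24 h biofilm formation, then 48 h compound exposure, 37 °C; detection: Alamar Blue fluorescence; measure: percent inhibition of biofilm viability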
TNAP inh noacc: human TNAP enzyme inhibitors, primary screen, biochemical, luminescent, no phosphate acceptor, uHTS. Alkaline phosphatase, tissue-nonspecific isozyme (Homo sapiens), P05186. purified TNAP, CDP-star luminescence, 30 min. inhibition, % at 20 µM. hit rate 0.26% among 200,000;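 active = tissue-nonspecific alkaline phosphatase inhibition above about 50% at 20 µM in the single-dose screen, limit read from the data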
TNAP act hi DEA: TNAP activators at high phosphate acceptor level, primary screen, biochemical, luminescence, uHTS. Alkaline phosphatase, tissue-nonspecific isozyme (Homo sapiens), P05186. purified TNAP, CDP-star luminescence, 1 M DEA, 30 min; active compounds read high; 0 = EDTA background, 1 = DMSO-only activity. activation factor at 20 µM. 200,000 tested, under 10 active. AID 1136, 2008;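 active = activation factor at least 2 at 20 µM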
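Measured by: Luminescent substrate turnover signal | Test system: Human TNAP | Input: TNAP 1/800 final | Dosing: 20 µM single point | Schedule: 30 min, room temperature | Controls: EDTA wells as negative control, DMSO wells as positive control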
Of the large screens only hits and unclear results are named; the others gave an inactive call.

O=C1NC(=O)N(c2ccc3c(c2)OCO3)C(=O)/C1=C\c1ccc(N2CCCCC2)o1	none
CCC(C)n1c(O)c(/C=N/NC(=O)c2ccncc2)c(=O)[nH]c1=S (stereo unspecified)	TNAP inh noacc 74.7
CCn1c(O)c(/C=N/NC(=O)c2ccccc2)c(=O)n(CC)c1=S	none (no result: TNAP inh hiacc, TNAP inh noacc, TNAP act hi DEA)
Cc1ccc(C2=NN(CCC(=O)N3CCC4(CC3)OCCO4)C(=O)CC2)cc1	none
COC1C(OC(=O)c2ccc(C)[nH]2)C(O)C(Oc2ccc3c(O)c(NC(=O)c4ccc(O)c(CC=C(C)C)c4)c(=O)oc3c2Cl)OC1(C)C (stereo unspecified)	none (no result: TNAP inh hiacc, TNAP inh noacc, TNAP act hi DEA)
Cc1ccccc1N1C(=O)NC(=O)/C(=C/c2ccc(N3CCOCC3)o2)C1=O	none (no result: TNAP inh hiacc, TNAP inh noacc, TNAP act hi DEA)
Cn1cnnc1Sc1cc(N2CCNCC2)ccc1[N+](=O)[O-]	none (no result: TNAP inh hiacc, TNAP inh noacc, TNAP act hi DEA)
O=C(N/N=C/C1C(=O)NC(=S)N(c2ccccc2)C1=O)c1cc(Br)c(O)c(Br)c1 (stereo unspecified)	TNAP inh noacc 74.9
CCc1ccccc1N1C(=O)/C(=C/c2ccc(N3CCN(C)CC3)o2)C(=O)NC1=S	TNAP inh noacc 51.0
Cc1cccc(N2C(=O)/C(=C/c3ccc(N4CCN(C)CC4)o3)C(=O)NC2=S)c1C	TNAP inh noacc 51.4
CC1=NN(c2ccccc2)C(=O)/C1=C/c1c(O)[nH]c(=O)[nH]c1=O	none
CCCCC(=O)N/N=C/c1c(O)n(Cc2ccco2)c(=O)[nH]c1=O	TNAP inh noacc 69.4
O=C1NC(=O)N(CCNc2ncc(C(F)(F)F)cc2Cl)C(=O)C1Cc1ccc(Cl)cc1 (stereo unspecified)	none
CCn1c(O)c(/C=N/NC(=O)c2ccncc2)c(=O)[nH]c1=S	TNAP inh noacc 84.1
O=c1[nH]c(O)c(/C=C2\C=NN=C2c2ccccc2)c(=O)[nH]1	TNAP inh noacc 51.3 (no result: Biofilm kill mix)
CC1(C)OC(c2ccccc2)=C/C(=C/C=C2C(=O)NC(=S)NC2=O)O1	TNAP inh noacc 58.7

Screens as filed in PubChem.
